Assay outcomes from PubChem BioAssay.
A selection: hits, their analogues and other compounds. The true share with any hit is near 3.7%.
B2AR ag – beta2AR agonists driving receptor internalization, primary screen, cell-based, FAP fluorogen, flow cytometry | Beta-2 adrenergic receptor (Homo sapiens), P07550 | Am2.2-beta2AR cells | response, % (no concentration beside the values) | 340,000 tested, 0.43% active;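 active = response above a set limit, near 3 SD of response in nonfluorescent compounds, cut at about 42% in these data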
Mdm2 ligase inh – MDM2-luciferase reporter signal enhancers, primary screen, MDM2 E3 ligase inhibitor project, cell-based, luminescence, 1536-well; E3 ubiquitin-protein ligase Mdm2 (Homo sapiens), Q00987; cell-based MDM2 ubiquitination luciferase reporter, 2 h; 0 = plate control, 100 = twice control, blank-subtracted; signal enhancement, % at 5 µM; 210,000 tested, 0.11% active; AID 1230, 2008;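 active = signal enhancement of 30% or more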;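 note: luminescence tracks abundance of the self-degrading MDM2-luciferase fusion protein; higher signal means inhibition of MDM2 E3 ligase activity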
Target sequence (Q00987 whole entry, looked up, the tested form may be a part): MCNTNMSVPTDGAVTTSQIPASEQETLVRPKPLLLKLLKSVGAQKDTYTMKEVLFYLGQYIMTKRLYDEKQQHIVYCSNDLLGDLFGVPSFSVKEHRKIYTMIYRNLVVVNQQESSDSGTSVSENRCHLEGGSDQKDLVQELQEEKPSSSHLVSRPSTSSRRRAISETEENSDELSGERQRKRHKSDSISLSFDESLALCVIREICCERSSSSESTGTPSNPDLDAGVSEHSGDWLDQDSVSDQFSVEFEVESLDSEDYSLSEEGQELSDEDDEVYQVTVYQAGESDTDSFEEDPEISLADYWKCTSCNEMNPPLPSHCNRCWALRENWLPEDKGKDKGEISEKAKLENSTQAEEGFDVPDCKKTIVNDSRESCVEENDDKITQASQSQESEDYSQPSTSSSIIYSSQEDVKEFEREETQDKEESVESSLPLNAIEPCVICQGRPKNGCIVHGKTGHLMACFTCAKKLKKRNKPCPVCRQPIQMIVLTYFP
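System: stable MDM2–luciferase fusion reporter cells / Input: 2000 cells seeded into each well / Schedule: 4 h settle plus 2 h compound, 37 °C / Compound: single-point 5 µM / Buffer or medium: cells held in DMEM / Benchmarks: control and blank well means / Evaluation: percent signal gain over controls, blank-subtracted / Measured by: luciferase luminescence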
Mdm2-MdmX inh – inhibitors of human Mdm2-MdmX association, primary screen, cell-based, luminescence, split luciferase, SaOS-2, uHTS; SaOS-2 split-luciferase Mdm2/MdmX complementation; AID 485346, 2010; Protein Mdm4 (Homo sapiens) + E3 ubiquitin-protein ligase Mdm2 (Homo sapiens), …; inhibition, % at 8 µM; 330,000 tested, 3% active;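 active = inhibition of at least 50% at 8 µM in the primary screen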
Dynein transport – inhibitors of GR-EGFP nuclear translocation, primary screen, dynein cargo transport inhibitor project, imaging, high-content, 3617.4 mouse cells. test concentration mostly 20 µM; stimulated with dexamethasone, 1 µM; active compounds read low. z-score, hits read low. 220,000 tested, 0.47% active. AID 1381, 2008;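 active = plate z-score of nuclear minus cytoplasmic receptor signal below a set negative limit, without overly bright fluorescence or cell loss, cut at about -3.5 in these data, passing the limit was not always enough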;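 note: z-score of nuclear minus cytoplasmic ring GR-EGFP intensity difference per well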
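medium = tetracycline-free induction medium containing charcoal-stripped FBS | probe or stimulus = dexamethasone, 1.0 µM final | timing = 48 h induction, then 1 h compound, then 30 min agonist, 37 °C | detection = automated 10x imaging of fixed Hoechst-stained cells | read-out basis = nuclear versus cytoplasmic GR-EGFP signal, averaged per well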
XBP1 UPR activ – activators of adaptive XBP1 UPR arm, primary screen, cell-based, CHO-XBP1 luciferase reporter, luminescence, uHTS. IRE1-XBP1 UPR activation; percent of tunicamycin response, DMSO as zero. activation, % at 20 µM. 330,000 tested, 0.33% active;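 active = versus positive control, 20 µM dose yields 30% or more activation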
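incubation = overnight seeding at 37 °C, 6 h compound treatment at 37 °C | assay system = CHO-XBP1 cells stably carrying IRE1-XBP1-driven luciferase reporter | input = 1000 cells per well | detection = luciferase luminescence | dosing = single point, 20 µM final compound, 1% DMSO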
CHOP UPR activ – activators of apoptotic CHOP UPR arm, primary screen, cell-based, CHO-CHOP luciferase reporter, luminescence, uHTS; activation, % at 10 µM; 330,000 tested, 0.34% active; AID 449763, 2010; UPR activation; percent of tunicamycin response over DMSO baseline;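 active = at 10 µM dose, activation of 40% or more, normalized to positive control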
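System: CHO-CHOP luciferase reporter cell line; amount: 500 cells/well; buffer or medium: F12 medium containing 10% fetal bovine serum; incubation: 6 h compound exposure at 37 °C after overnight seeding; measured by: luciferase luminescence after 10 min with Steady-Glo reagent; evaluation: % reporter activation, DMSO baseline versus tunicamycin full activation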
Mdm2 MdmX conf – Mdm2-MdmX complex disruptors, retested hits, confirmation, luminescence, single concentration. inhibition, % at 8 µM. shares compounds with Mdm2-MdmX inh. 10,000 tested, 55% active. Mdm2-MdmX binding, luminescent assay; in the data active = inhibition above about 40%
FLuc counter – full-length luciferase signal inhibition, confirmation, counter-screen for Mdm2/MdmX interaction inhibitor project, cell-based, single concentration, SaOS-2 | shares compounds with Mdm2-MdmX inh | SaOS-2 full-length luciferase counterscreen, luminescence | inhibition, % at 8 µM | 6,200 tested, 77% active | AID 504607, 2011;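 active = mean inhibition at 8 µM reaching about 37%, which flags the compound as non-specific, limit read from the data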;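 note: p53-null SaOS-2 cells with luciferase driven by a doxycycline-inducible promoter; compound on cells about two nights before reading with doxycycline added after day one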
Numbers stand for hits; i = inactive; nt = not tested or not shown.

SMILES	B2AR ag	Mdm2 ligase inh	Mdm2-MdmX inh	Dynein transport	XBP1 UPR activ	CHOP UPR activ	Mdm2 MdmX conf	FLuc counter
O=C(N/N=C/c1cc([N+](=O)[O-])ccc1N1CCNCC1)c1ccc([N+](=O)[O-])cc1	i	i	101	i	i	i	41	i
O=C(N/N=C/c1ccccc1O)c1cccc(C(F)(F)F)c1	i	i	69.0	i	i	i	73.0	i
C=C(CC1([C@@H](NP(=O)(c2ccccc2)c2ccccc2)[C@H]2C[C@@H]2CCCC)CC1)c1ccccc1	i	nt	59	i	i	i	i	nt
O=C(CSc1nc2nn(-c3ccccc3)c(=O)c-2c2n1CCCCC2)Nc1ccc(F)c(F)c1	i	nt	55.0	nt	i	i	i	nt
CCOc1ncccc1C(=O)OCC(=O)N1CCC(C)CC1	i	nt	i	nt	i	i	nt	nt
C=CCc1cccc(/C=N/NC(=O)CCCNc2ccc(C)cc2)c1O	i	i	nt	i	nt	nt	nt	nt
COc1ccc(OC)c(S(=O)(=O)Nc2cc3c(cc2N2CCCC2)n(C)c(=O)c(=O)n3C)c1	i	nt	i	nt	i	i	nt	nt
CC(C)c1ccc(Nc2nnc(SC3CCOC3=O)s2)cc1 (centres undefined)	i	i	52	i	i	i	i	nt
COCc1cc(C)nc(OCC(=O)N/N=C/c2ccco2)c1C#N	i	i	i	i	i	i	nt	nt
Cc1ccc(C)c(S(=O)(=O)N2CCN(Cc3ccc(O)c4ncccc34)CC2)c1	i	i	78	i	i	i	71	36
O=C(Cc1sc(-c2ccccc2Cl)nc1-c1ccccc1)Nc1ccc(F)cc1	i	i	64	i	i	i	i	nt
COCCCNC(=O)c1nc2ccccc2c(=O)n1NC(=O)Nc1c(Cl)cccc1Cl	i	nt	i	nt	i	i	nt	nt
O=c1[nH]c2ccc([N+](=O)[O-])cc2nc1/C=C(\O)c1ccccc1	i	nt	81	i	i	i	i	nt
CCN(CC)C(=O)N1c2ccccc2C=Cc2ccccc21	i	i	85	i	i	i	80	i
CN1c2ccccc2C(C)(C)C12CC(c1ccc(S(=O)(=O)N3CCCCC3)cc1)=NO2 (centres undefined)	i	i	65	i	i	i	74	74
O=C(COc1ccccc1)Nc1nc(-c2cccs2)cs1	i	i	i	i	i	i	nt	nt
COc1cc(OC)nc(Oc2cccc(Cl)c2C)n1	i	nt	i	nt	i	i	nt	nt
O=C(c1ccccc1F)N1CCN(c2ccc([N+](=O)[O-])c(NCC3CCCO3)c2)CC1 (centres undefined)	i	i	i	i	i	i	nt	nt
Cc1ccc(OCCCCNC2CCCC(C)C2C)c(C)c1 (centres undefined)	i	i	56	i	i	i	i	nt
COc1ccc(-c2cc(C(=O)Nc3ccc(F)cc3F)no2)cc1	i	nt	i	nt	i	i	nt	nt
O=C(N/N=C/c1sc(=O)n(Cc2ccc(Br)cc2)c1Cl)c1ccco1	i	nt	59.1	nt	i	i	i	nt
CC1=Nc2ccccc2/C1=C\c1nc(-c2ccccc2)oc1O	i	i	i	i	i	i	nt	nt
COc1cc(N)c2ncccc2c1Br	i	nt	nt	nt	nt	nt	nt	nt
COc1ccc(CC2(CO)COc3ccccc3C2=O)cc1 (centres undefined)	i	nt	51	nt	i	i	i	85
Cc1ccc(-c2nc(C(Cl)Cl)c3ccccc3n2)cc1	i	i	96	i	i	i	49	i
SMILES	B2AR ag	Mdm2 ligase inh	Mdm2-MdmX inh	Dynein transport	XBP1 UPR activ	CHOP UPR activ	Mdm2 MdmX conf	FLuc counter
Cc1cc(C)c(Cn2c(=O)n(CCCC(=O)NCc3ccco3)c(=O)c3sccc32)c(C)c1	i	i	51	i	i	i	40	80
C/C(CC(=O)Nc1cc(C)ccn1)=N\NC(=O)c1cccc(C)c1O	i	nt	66	nt	i	i	46	121
Cc1ccc(CSCC(=O)Nc2ccccc2C(=O)O)cc1	i	nt	52	nt	i	i	i	nt
C/C(=N\NC(=O)c1cc(C)oc1C)c1ccc(C)c([N+](=O)[O-])c1	i	nt	96	nt	i	i	i	nt
COc1ccc(S(=O)(=O)N2c3ccccc3OCC2C(C)(C)C)cc1 (centres undefined)	i	i	58	i	i	i	47	45
C[C@H](NC(=O)C1CCN(S(=O)(=O)c2ccccc2)CC1)C(=O)NCc1ccc(Cl)c(Cl)c1	i	nt	i	nt	i	i	nt	nt
C=C1/C=C(\C)[C@](C)(O)C[C@H](O)CC(=O)[C@H](O)[C@@H](O)[C@H](C)C[C@H](C)OC(=O)/C(C)=C/CC/C=C/[C@@H]2O[C@H]2C[C@H](C)C1	nt	nt	97.2	nt	i	i	i	nt
CCCC(=O)NC(c1ccccc1)c1c(O)ccc2ccccc12 (centres undefined)	i	nt	i	nt	i	i	nt	nt
OCCN1CCN(CC/C=C2/c3ccccc3Sc3ccc(Cl)cc32)CC1	i	nt	60.8	nt	i	i	i	nt
O=C(COC(=O)/C=C/c1ccc(OC(F)F)cc1)NC1CCCCCC1	i	nt	i	nt	i	i	nt	nt
C(=N\Nc1nc(Nc2ccccc2)nc(N2CCOCC2)n1)/c1c[nH]c2ccccc12	nt	i	51.6	i	i	i	i	nt
Nn1c(SCc2cc([N+](=O)[O-])cc3c2OCOC3)nnc1-c1cccnc1	i	i	i	i	i	i	nt	nt
CC(OC(=O)c1cc(=O)[nH]c2ccccc12)C(=O)N1C(C)CCCC1C (centres undefined)	i	nt	i	nt	i	i	nt	nt
CCOc1ccc(S(=O)(=O)N2CCN(C(=O)c3cc([N+](=O)[O-])ccc3N3CCOCC3)CC2)cc1	i	nt	60	nt	i	i	i	nt
CC(C)NC(=O)c1ccccc1NC(=O)/C=C/c1cccc([N+](=O)[O-])c1	i	i	75.3	i	i	i	i	nt
O=C(CCl)N=c1sccn1Cc1ccc(Cl)cc1Cl	67.4	i	99.9	i	i	42.0	99.8	54.1
